ChEMBL document CHEMBL4765243, “Discovery of Novel Bromophenol-Thiosemicarbazone Hybrids as Potent Selective Inhibitors of Poly(ADP-ribose) Polymerase-1 (PARP-1) for Use in Cancer” (J Med Chem, 2019)
The source made the active and inactive calls. The rule behind the calls is not given here.

Tests used:
[1] = molecular target: Poly [ADP-ribose] polymerase 1 (Homo sapiens, UniProt P09874); test: Inhibition of PARP-1 in human SKOV3 cells assessed as decrease in MCM2 protein expression level at 2.5 to 10 uM incubated for 48 hrs by western blot analysis; type: cell-based; conditions: SK-OV-3, dose 2.5-10 µM
Sequence of Poly [ADP-ribose] polymerase 1 (P09874 whole entry): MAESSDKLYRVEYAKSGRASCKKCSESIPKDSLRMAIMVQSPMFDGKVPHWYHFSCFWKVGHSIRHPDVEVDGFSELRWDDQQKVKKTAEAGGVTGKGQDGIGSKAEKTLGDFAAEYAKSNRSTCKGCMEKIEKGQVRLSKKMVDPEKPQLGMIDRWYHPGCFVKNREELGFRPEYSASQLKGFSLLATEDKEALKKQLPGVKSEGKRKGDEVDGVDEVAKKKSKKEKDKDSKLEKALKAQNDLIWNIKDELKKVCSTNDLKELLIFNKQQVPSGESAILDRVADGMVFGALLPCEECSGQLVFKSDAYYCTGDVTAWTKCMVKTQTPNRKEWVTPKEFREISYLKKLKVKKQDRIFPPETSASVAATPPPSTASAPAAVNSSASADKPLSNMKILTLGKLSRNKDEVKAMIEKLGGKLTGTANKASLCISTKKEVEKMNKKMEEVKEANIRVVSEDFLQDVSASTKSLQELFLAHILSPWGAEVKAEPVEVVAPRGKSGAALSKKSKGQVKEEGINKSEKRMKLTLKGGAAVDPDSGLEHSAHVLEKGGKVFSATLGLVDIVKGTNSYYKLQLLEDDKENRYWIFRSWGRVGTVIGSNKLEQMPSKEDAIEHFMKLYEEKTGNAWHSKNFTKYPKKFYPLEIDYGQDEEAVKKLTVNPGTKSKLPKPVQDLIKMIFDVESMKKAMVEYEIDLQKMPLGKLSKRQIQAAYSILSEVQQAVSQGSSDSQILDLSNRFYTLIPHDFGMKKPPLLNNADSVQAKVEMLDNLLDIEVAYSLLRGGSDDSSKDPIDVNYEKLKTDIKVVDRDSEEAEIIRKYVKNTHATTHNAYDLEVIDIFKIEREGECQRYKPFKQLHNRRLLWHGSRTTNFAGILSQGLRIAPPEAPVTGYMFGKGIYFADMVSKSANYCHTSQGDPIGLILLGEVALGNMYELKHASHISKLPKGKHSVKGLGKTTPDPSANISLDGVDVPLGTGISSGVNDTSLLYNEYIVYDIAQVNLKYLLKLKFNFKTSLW
Method in brief: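 SK-OV-3 cells were grown in McCOY's 5A, seeded in 6-well plates and treated for 48 h. Lysate proteins were separated by 8-15 % SDS-PAGE and transferred to PVDF membranes. Membranes were blocked in 5 % nonfat milk, probed with primary antibody overnight at 4 °C and with HRP secondary antibody for 1 h at room temperature, then detected by enhanced chemiluminescence. Images are representative of 3 independent experiments.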

SK-OV-3 = test: Induction of cell cycle arrest in human SKOV3 cells assessed as accumulation at G2/M phase incubated for 48 hrs by propidium iodide staining based flow cytometry analysis; type: functional
Method in brief: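 SK-OV-3 cells in 6-well plates incubated 24 h, then treated 48 h. Cells harvested, fixed, stained with propidium iodide and analysed by flow cytometry.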

[2] = Toxicity in Balb/c nude mouse xenografted with human SKOV3 cells assessed as change in body weight at 25 mg/kg, po for 21 days and measured every third day; type: organism-based; conditions: in vivo, 504 h, time 21 day
Method in brief: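 Female BALB/c nu/nu mice, 6-8 weeks old, kept under SPF conditions. Each received 5×10^6 SK-OV-3 cells s.c. At 80–120 mm3 tumour volume, mice were split into four groups (n=6). […] Caliper measurement every three days; volume = X × (Y2/2).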

COc1cc(/C=N/NC(N)=S)c(Br)c(Br)c1OC
inhibition [1]: Active
Activity (SK-OV-3): Dose-dependent effect
Activity [2]: Non-Toxic
